In ChEMBL document CHEMBL3352626, “Synthesis and biological evaluation of novel oxindole-based RTK inhibitors as anti-cancer agents” (Bioorg Med Chem, 2014):
One block for each compound: values may come before it. The source made the active and inactive calls. The calls are words filed in the database; no cut-off is given here.

Tests used:
NCI-H1975 = assay: Antiproliferative activity against human NCI-H1975 cells at 10 uM after 72 hrs by MTS assay; type: functional
Procedure, shortened: (§1)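 Single-concentration screen. Cells at 4 × 10^4 cells/ml, seeded and incubated overnight, then given 10 µM compound in DMSO for 72 h (37 °C, 5% CO2), with DMSO-only controls. MTS added for 4 h and A490 read. Percent inhibition = (1 − OD490 treated/OD490 control) × 100, from triplicate experiments.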

A549 [1] = assay: Antiproliferative activity against human A549 cells at 10 uM after 72 hrs by MTS assay; type: functional
U-251 = assay: Antiproliferative activity against human U251 cells at 10 uM after 72 hrs by MTS assay; type: functional; procedure, shortened: as §1
[2] = Antiproliferative activity against human SGC7901 cells at 10 uM after 72 hrs by MTS assay; type: functional, SGC-7901
[3] = Antiproliferative activity against human Bel7402 cells at 10 uM after 72 hrs by MTS assay; type: functional, Bel-7402
[4] = Antiproliferative activity against human HCC827 cells at 10 uM after 72 hrs by MTS assay; type: functional
[5] = Antiproliferative activity against human H460 cells at 10 uM after 72 hrs by MTS assay; type: functional, NCI-H460
[6] = Antiproliferative activity against human PM8910 cells at 10 uM after 72 hrs by MTS assay; type: functional
[7] = Antiproliferative activity against human SKBR3 cells at 10 uM after 72 hrs by MTS assay; type: functional, SK-BR-3; procedure, shortened: as §1
[8] = Antiproliferative activity against human PM8910 cells after 72 hrs by MTS assay; type: functional, cell-based; conditions: PM8910, 72 h
Procedure, shortened: (§2)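 Cells at 4 × 10^4 cells/ml, seeded and left overnight, then exposed in triplicate to 30, 10, 3, 1, 0.3 and 0.1 µM compound in DMSO for 72 h at 37 °C under 5% CO2. MTS dye added for 4 h and absorbance read at 490 nm. Inhibition = (1 − OD treated/OD DMSO control) × 100. IC50 derived from the dilution series.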

[9] = Antiproliferative activity against human HCC827 cells after 72 hrs by MTS assay; type: functional, cell-based; conditions: HCC827, 72 h; procedure, shortened: as §2
[10] = Antiproliferative activity against human SGC7901 cells after 72 hrs by MTS assay; type: functional, cell-based; conditions: SGC-7901, 72 h; procedure, shortened: as §2
[11] = Antiproliferative activity against human Bel7402 cells after 72 hrs by MTS assay; type: functional, cell-based; conditions: Bel-7402, 72 h; procedure, shortened: as §2
A549 [12] = assay: Antiproliferative activity against human A549 cells after 72 hrs by MTS assay; type: functional, cell-based; conditions: A549, 72 h; procedure, shortened: as §2
[13] = Antiproliferative activity against human H460 cells after 72 hrs by MTS assay; type: functional, cell-based; conditions: NCI-H460, 72 h; procedure, shortened: as §2
[14] = Antiproliferative activity against rat NRK-52E cells after 72 hrs by MTS assay; type: cell-based
[15] = target: T1, Mast/stem cell growth factor receptor Kit (Homo sapiens, UniProt P10721); assay: Inhibition of recombinant c-Kit (unknown origin) at 10 uM after 1 hr by microfluidic assay
Procedure, shortened: (§3)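 Caliper microfluidic mobility-shift assay using recombinant kinases from Carna. Enzyme, substrate, ATP (at Km) and compound reacted for 1 h, then stopped with EDTA. Substrate-to-phosphoproduct conversion read on EZ Reader II. Percent inhibition calculated relative to no-enzyme blanks and full-reaction wells, each containing 2.5% DMSO.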

[16] = target: Platelet-derived growth factor receptor beta (Homo sapiens) (UniProt P09619); assay: Inhibition of recombinant PDGFRb (unknown origin) at 10 uM after 1 hr by microfluidic assay; procedure, shortened: as §3
[17] = target: Vascular endothelial growth factor receptor 2 (Homo sapiens) (UniProt P35968); assay: Inhibition of recombinant KDR (unknown origin) at 10 uM after 1 hr by microfluidic assay; procedure, shortened: as §3
Aurora kinase B [18] = target: T2, Aurora kinase B (Homo sapiens, UniProt Q96GD4); assay: Inhibition of recombinant Aur B (unknown origin) at 10 uM after 1 hr by microfluidic assay; procedure, shortened: as §3
[19] = target: T3, Serine/threonine-protein kinase Sgk1 (Homo sapiens) (UniProt O00141); assay: Inhibition of recombinant SGK1 (unknown origin) at 10 uM after 1 hr by microfluidic assay; procedure, shortened: as §3
T3 sequence (whole entry): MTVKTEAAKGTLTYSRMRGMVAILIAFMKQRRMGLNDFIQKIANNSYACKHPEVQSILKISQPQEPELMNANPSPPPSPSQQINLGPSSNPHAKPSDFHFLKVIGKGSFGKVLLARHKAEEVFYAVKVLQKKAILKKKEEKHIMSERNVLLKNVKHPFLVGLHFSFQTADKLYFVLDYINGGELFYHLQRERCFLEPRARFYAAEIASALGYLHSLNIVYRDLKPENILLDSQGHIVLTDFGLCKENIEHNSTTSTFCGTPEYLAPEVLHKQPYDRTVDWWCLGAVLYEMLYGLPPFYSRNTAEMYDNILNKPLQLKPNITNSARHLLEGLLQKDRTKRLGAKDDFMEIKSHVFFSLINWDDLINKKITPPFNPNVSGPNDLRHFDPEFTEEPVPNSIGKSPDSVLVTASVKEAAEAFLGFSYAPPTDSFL

[20] = target: Epidermal growth factor receptor (Homo sapiens) (UniProt P00533); assay: Inhibition of recombinant EGFR (unknown origin) at 10 uM after 1 hr by microfluidic assay; procedure, shortened: as §3
[21] = target: T1, Mast/stem cell growth factor receptor Kit; assay: Inhibition of recombinant c-Kit (unknown origin) at 1 uM after 1 hr by microfluidic assay; procedure, shortened: as §3
[22] = target: Platelet-derived growth factor receptor beta (Homo sapiens) (UniProt P09619); assay: Inhibition of recombinant PDGFRb (unknown origin) at 1 uM after 1 hr by microfluidic assay; procedure, shortened: as §3
[23] = target: Vascular endothelial growth factor receptor 2 (Homo sapiens) (UniProt P35968); assay: Inhibition of recombinant KDR (unknown origin) at 1 uM after 1 hr by microfluidic assay; procedure, shortened: as §3
Aurora kinase B [24] = target: T2, Aurora kinase B; assay: Inhibition of recombinant Aur B (unknown origin) at 1 uM after 1 hr by microfluidic assay; procedure, shortened: as §3
[25] = target: T3, Serine/threonine-protein kinase Sgk1 (Homo sapiens); assay: Inhibition of recombinant SGK1 (unknown origin) at 1 uM after 1 hr by microfluidic assay; procedure, shortened: as §3
[26] = target: Epidermal growth factor receptor (Homo sapiens) (UniProt P00533); assay: Inhibition of recombinant EGFR (unknown origin) at 1 uM after 1 hr by microfluidic assay; procedure, shortened: as §3
[27] = target: T1, Mast/stem cell growth factor receptor Kit; assay: Inhibition of recombinant c-Kit (unknown origin) at 0.1 uM after 1 hr by microfluidic assay; procedure, shortened: as §3
[28] = target: Platelet-derived growth factor receptor beta (Homo sapiens) (UniProt P09619); assay: Inhibition of recombinant PDGFRb (unknown origin) at 0.1 uM after 1 hr by microfluidic assay; procedure, shortened: as §3
[29] = target: Vascular endothelial growth factor receptor 2 (Homo sapiens) (UniProt P35968); assay: Inhibition of recombinant KDR (unknown origin) at 0.1 uM after 1 hr by microfluidic assay; procedure, shortened: as §3
Aurora kinase B [30] = target: T2, Aurora kinase B; assay: Inhibition of recombinant Aur B (unknown origin) at 0.1 uM after 1 hr by microfluidic assay; procedure, shortened: as §3
[31] = target: T3, Serine/threonine-protein kinase Sgk1 (Homo sapiens); assay: Inhibition of recombinant SGK1 (unknown origin) at 0.1 uM after 1 hr by microfluidic assay; procedure, shortened: as §3
[32] = target: Epidermal growth factor receptor (Homo sapiens) (UniProt P00533); assay: Inhibition of recombinant EGFR (unknown origin) at 0.1 uM after 1 hr by microfluidic assay; procedure, shortened: as §3
[33] = target: T1, Mast/stem cell growth factor receptor Kit; assay: Inhibition of recombinant c-Kit (unknown origin) after 1 hr by microfluidic assay; procedure, shortened: as §3
Aurora kinase B [34] = target: T2, Aurora kinase B; assay: Inhibition of recombinant Aur B (unknown origin) after 1 hr by microfluidic assay; procedure, shortened: as §3
A549 [35] = assay: Cell cycle arrest at G1 phase in human A549 cells at 3 to 6 uM after 24 hrs by flow cytometry; type: functional, cell-based
Procedure, shortened: (§4)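 Cells seeded in 60 mm plates, treated for 24 h, washed twice in PBS and fixed in ice-cold 75% ethanol. Stained overnight at 4 °C with PI ([…]) containing RNase 180 U/ml, 0.15% Triton X-100 and polyethylene glycol in 4 mmol/l citrate, pH 7.8. DNA content measured by FACScan flow cytometry against a DMSO group. Mean ± SEM of three independent experiments.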

A549 [36] = assay: Cell cycle arrest in human A549 cells assessed as reduction of cells in S phase at 3 to 6 uM after 24 hrs by flow cytometry; type: functional, cell-based; procedure, shortened: as §4
[37] = Cell cycle arrest at G1 phase in human PM8910 cells at 3 to 6 uM after 24 hrs by flow cytometry; type: functional, cell-based; procedure, shortened: as §4
[38] = Cell cycle arrest in human PM8910 cells assessed as reduction of cells in S phase at 3 to 6 uM after 24 hrs by flow cytometry; type: functional, cell-based; procedure, shortened: as §4
[39] = Cell cycle arrest at G1 phase in human SGC7901 cells at 3 to 6 uM after 24 hrs by flow cytometry; type: functional, cell-based; conditions: SGC-7901; procedure, shortened: as §4
[40] = Cell cycle arrest in human SGC7901 cells assessed as reduction of cells in S phase at 3 to 6 uM after 24 hrs by flow cytometry; type: functional, cell-based; conditions: SGC-7901; procedure, shortened: as §4
A549 [41] = assay: Cell cycle arrest at G1 phase in human A549 cells at 5 to 10 uM after 24 hrs by flow cytometry; type: functional, cell-based; procedure, shortened: as §4
A549 [42] = assay: Cell cycle arrest in human A549 cells assessed as reduction of cells in S phase at 5 to 10 uM after 24 hrs by flow cytometry; type: functional, cell-based; procedure, shortened: as §4
[43] = Cell cycle arrest at G1 phase in human PM8910 cells at 5 to 10 uM after 24 hrs by flow cytometry; type: functional, cell-based; procedure, shortened: as §4
[44] = Cell cycle arrest in human PM8910 cells assessed as reduction of cells in S phase at 5 to 10 uM after 24 hrs by flow cytometry; type: functional, cell-based; procedure, shortened: as §4
[45] = Cell cycle arrest at G1 phase in human SGC7901 cells at 5 to 10 uM after 24 hrs by flow cytometry; type: functional, cell-based; conditions: SGC-7901; procedure, shortened: as §4
[46] = Cell cycle arrest in human SGC7901 cells assessed as reduction of cells in S phase at 5 to 10 uM after 24 hrs by flow cytometry; type: functional, cell-based; conditions: SGC-7901; procedure, shortened: as §4

Chain of Vascular endothelial growth factor receptor 2 (Homo sapiens) (P35968 whole entry): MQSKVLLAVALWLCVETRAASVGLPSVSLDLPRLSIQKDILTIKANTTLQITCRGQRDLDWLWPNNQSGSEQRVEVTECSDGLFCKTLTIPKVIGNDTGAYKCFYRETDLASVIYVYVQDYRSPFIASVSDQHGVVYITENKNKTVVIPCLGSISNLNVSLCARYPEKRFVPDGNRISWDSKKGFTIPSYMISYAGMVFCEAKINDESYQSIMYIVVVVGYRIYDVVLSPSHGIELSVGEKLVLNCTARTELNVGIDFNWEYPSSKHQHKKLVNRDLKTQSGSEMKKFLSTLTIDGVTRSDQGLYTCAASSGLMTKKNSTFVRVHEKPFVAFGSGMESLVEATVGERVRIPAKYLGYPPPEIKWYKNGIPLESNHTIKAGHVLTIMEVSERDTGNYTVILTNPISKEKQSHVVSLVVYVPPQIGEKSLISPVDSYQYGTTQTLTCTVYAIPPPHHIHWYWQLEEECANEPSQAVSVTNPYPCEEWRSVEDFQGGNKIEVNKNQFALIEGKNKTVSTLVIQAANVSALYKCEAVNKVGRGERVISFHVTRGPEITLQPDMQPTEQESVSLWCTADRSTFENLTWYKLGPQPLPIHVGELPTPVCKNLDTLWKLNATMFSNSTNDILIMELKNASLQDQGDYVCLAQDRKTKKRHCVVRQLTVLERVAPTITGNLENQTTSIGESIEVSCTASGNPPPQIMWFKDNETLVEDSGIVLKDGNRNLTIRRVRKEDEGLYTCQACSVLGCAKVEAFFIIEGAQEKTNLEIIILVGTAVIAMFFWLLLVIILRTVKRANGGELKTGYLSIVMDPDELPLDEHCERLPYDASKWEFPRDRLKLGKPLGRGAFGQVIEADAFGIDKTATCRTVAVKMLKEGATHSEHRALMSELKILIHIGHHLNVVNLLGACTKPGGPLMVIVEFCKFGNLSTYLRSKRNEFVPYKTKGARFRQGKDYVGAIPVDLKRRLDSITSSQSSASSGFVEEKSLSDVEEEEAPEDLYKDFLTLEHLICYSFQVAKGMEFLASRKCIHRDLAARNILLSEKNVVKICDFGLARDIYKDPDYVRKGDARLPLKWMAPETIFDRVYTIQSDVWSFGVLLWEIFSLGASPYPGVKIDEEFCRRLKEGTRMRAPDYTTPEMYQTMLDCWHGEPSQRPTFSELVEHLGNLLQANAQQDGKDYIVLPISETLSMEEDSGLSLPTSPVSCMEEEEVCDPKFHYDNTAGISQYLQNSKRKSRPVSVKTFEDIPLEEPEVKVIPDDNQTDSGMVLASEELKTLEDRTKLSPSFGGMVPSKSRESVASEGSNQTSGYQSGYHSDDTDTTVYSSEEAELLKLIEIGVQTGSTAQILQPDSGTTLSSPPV
Chain of Platelet-derived growth factor receptor beta (Homo sapiens) (P09619 whole entry): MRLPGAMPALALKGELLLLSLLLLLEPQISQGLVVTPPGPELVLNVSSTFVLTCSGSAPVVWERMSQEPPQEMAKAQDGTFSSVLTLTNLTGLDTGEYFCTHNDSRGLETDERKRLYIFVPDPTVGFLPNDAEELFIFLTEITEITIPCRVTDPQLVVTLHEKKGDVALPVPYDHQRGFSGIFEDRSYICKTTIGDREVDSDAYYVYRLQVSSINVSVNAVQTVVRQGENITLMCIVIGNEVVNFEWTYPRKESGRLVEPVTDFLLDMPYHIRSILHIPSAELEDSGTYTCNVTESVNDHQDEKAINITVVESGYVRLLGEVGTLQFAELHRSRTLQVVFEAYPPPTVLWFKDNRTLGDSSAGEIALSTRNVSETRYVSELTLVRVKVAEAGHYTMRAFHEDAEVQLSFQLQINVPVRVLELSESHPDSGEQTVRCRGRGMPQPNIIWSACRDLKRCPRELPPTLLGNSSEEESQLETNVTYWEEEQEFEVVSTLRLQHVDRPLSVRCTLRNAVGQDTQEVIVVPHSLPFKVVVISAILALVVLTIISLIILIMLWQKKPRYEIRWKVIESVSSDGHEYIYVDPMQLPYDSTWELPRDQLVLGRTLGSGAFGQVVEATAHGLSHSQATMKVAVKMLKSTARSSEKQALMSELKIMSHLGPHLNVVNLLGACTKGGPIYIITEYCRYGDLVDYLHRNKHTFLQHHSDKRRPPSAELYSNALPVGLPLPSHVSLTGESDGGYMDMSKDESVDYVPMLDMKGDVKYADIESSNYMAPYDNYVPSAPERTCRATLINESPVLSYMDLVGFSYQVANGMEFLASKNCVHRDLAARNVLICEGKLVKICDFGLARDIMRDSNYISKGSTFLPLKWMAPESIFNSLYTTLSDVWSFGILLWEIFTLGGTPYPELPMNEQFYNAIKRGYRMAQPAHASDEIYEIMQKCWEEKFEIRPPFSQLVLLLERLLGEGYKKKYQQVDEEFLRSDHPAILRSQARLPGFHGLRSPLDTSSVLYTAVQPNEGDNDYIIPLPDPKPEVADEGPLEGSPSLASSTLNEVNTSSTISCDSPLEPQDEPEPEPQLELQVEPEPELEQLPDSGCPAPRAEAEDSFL
T1 sequence (P10721 whole entry): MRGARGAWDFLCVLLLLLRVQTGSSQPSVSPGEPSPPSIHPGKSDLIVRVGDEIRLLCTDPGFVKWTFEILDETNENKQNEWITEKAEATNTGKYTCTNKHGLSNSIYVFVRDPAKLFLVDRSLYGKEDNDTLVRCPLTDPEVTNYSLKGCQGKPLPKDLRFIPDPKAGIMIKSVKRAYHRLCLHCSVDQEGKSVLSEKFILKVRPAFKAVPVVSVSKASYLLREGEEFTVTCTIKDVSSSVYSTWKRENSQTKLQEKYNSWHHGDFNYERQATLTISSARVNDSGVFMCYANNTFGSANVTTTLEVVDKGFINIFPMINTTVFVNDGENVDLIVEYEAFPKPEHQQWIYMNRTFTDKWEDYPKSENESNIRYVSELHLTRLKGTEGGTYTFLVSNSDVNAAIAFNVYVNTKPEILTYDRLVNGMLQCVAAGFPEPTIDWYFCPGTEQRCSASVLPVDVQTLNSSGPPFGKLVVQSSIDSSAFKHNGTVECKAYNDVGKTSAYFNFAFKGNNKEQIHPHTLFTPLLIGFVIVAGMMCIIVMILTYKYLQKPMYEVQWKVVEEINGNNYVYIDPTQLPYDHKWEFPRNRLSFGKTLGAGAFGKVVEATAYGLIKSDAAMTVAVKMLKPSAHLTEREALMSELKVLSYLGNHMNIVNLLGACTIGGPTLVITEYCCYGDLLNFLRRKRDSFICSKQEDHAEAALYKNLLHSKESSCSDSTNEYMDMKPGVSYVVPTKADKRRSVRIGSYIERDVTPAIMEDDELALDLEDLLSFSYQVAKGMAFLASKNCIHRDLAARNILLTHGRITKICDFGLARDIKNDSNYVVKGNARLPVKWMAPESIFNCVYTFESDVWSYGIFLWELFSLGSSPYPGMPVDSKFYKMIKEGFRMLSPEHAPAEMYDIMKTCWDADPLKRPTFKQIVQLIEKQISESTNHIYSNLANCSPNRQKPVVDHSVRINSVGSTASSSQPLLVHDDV
Chain of Epidermal growth factor receptor (Homo sapiens) (P00533 whole entry): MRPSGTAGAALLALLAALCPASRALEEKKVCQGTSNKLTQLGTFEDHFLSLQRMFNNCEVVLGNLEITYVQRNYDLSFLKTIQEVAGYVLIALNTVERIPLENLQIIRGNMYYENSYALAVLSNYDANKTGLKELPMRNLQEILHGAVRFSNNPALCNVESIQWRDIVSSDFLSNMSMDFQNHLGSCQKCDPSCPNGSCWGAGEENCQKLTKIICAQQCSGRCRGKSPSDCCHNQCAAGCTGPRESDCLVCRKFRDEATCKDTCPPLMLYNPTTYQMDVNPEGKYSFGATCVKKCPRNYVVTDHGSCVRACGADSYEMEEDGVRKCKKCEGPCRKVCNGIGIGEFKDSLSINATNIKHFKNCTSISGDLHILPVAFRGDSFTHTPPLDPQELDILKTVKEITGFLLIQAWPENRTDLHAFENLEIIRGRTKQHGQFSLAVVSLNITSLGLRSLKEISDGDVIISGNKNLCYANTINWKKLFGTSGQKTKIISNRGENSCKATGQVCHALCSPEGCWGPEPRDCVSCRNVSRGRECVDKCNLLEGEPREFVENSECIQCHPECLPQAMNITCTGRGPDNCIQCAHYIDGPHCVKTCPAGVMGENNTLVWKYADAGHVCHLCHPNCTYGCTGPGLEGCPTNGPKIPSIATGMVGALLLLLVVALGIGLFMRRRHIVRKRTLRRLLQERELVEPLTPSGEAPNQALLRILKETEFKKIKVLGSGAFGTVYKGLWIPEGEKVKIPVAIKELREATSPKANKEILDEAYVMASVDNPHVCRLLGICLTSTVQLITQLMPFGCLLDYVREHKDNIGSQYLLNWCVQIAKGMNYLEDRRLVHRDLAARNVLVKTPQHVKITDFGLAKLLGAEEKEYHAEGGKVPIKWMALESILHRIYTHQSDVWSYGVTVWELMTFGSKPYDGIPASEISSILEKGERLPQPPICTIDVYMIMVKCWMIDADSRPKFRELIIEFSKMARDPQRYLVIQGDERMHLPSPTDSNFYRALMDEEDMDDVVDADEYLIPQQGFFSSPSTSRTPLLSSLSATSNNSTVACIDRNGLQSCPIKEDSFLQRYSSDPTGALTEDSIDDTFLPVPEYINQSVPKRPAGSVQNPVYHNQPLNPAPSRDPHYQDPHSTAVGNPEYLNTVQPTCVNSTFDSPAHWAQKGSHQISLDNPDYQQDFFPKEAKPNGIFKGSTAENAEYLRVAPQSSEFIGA
T2 sequence (Q96GD4 whole entry): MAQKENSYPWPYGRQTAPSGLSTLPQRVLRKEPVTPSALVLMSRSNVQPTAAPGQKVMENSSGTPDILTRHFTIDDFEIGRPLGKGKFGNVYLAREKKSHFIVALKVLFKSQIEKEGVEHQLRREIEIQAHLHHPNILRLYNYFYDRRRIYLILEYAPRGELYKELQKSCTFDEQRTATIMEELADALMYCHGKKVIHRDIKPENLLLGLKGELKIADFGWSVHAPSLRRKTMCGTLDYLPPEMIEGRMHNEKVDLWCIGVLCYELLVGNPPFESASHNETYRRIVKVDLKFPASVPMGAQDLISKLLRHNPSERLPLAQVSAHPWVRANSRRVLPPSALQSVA

IC50 (A549 [12]): 3.04 µM
inhibition [15]: 57.6%
inhibition [16]: 76%
inhibition [17]: 62.6%
inhibition (Aurora kinase B [18]): 88.3%
inhibition [19]: 42.4%
inhibition [20]: 24.3%
inhibition [21]: 56.4%
inhibition [22]: 46.7%
inhibition [23]: 14.7%
inhibition (Aurora kinase B [24]): 53.5%
inhibition [25]: 11.8%
inhibition [26]: 20%
inhibition [27]: 31.9%
inhibition [28]: 13.6%
inhibition [29]: 6%
inhibition (Aurora kinase B [30]): 14.4%
inhibition [31]: 3.56%
inhibition [32]: 19.1%
IC50 [33]: 0.071 µM
IC50 (Aurora kinase B [34]): 0.587 µM
SMILES: O=C1Nc2ccccc2/C1=C/c1ccc(N2CCN(C(=O)CCCl)CC2)cc1
Activity (NCI-H1975): 67.22%
Activity (A549 [1]): 54.9%
Activity (U-251): 20.43%
Activity [2]: 60.98%
Activity [3]: 49.21%
Activity [4]: 56.47%
Activity [5]: 66.63%
Activity [6]: 59.46%
Activity [7]: 26.45%
IC50 [8]: 2.76 µM
IC50 [9]: 12.7 µM
IC50 [10]: 2.85 µM
IC50 [11]: 3.39 µM
IC50 [13]: 20.1 µM
IC50 [14]: > 30 µM
Activity (A549 [35]): Active
Activity (A549 [36]): Active
Activity [37]: Active
Activity [38]: Active
Activity [39]: Active
Activity [40]: Active

IC50 (A549 [12]): 10.1 µM
inhibition [15]: 88.2%
inhibition [16]: 61.8%
inhibition [17]: 30.6%
inhibition (Aurora kinase B [18]): 93.5%
inhibition [19]: 90.7%
inhibition [20]: 75.4%
inhibition [21]: 55.3%
inhibition [22]: 26.2%
inhibition [23]: 7.2%
inhibition (Aurora kinase B [24]): 41.6%
inhibition [25]: 38.3%
inhibition [26]: 30.1%
inhibition [27]: 19.1%
inhibition [28]: 0.4%
inhibition [29]: 13.4%
inhibition (Aurora kinase B [30]): 4.5%
inhibition [31]: 2.2%
inhibition [32]: 14.9%
IC50 [33]: 0.128 µM
IC50 (Aurora kinase B [34]): 2.21 µM
SMILES: C=CC(=O)N1CCN(c2ccc(/C=C3\C(=O)Nc4ccccc43)cc2)CC1
Activity (NCI-H1975): 60.01%
Activity (A549 [1]): 50.28%
Activity (U-251): 31.7%
Activity [2]: 55.46%
Activity [3]: 55.06%
Activity [4]: 57.19%
Activity [5]: 71.31%
Activity [6]: 59.52%
Activity [7]: 27.99%
IC50 [8]: 6.74 µM
IC50 [9]: 7 µM
IC50 [10]: 9.75 µM
IC50 [11]: 7.68 µM
IC50 [13]: 11.5 µM
IC50 [14]: 28.8 µM
Activity (A549 [41]): Active
Activity (A549 [42]): Active
Activity [43]: Active
Activity [44]: Active
Activity [45]: Active
Activity [46]: Active
